Reference: ChEMBL document CHEMBL4052644, “Synthesis of novel benzylidene analogues of betulinic acid as potent cytotoxic agents” (Eur J Med Chem, 2017)
pIC50: −log10 of the molar value.

Columns and labels:
[1] = system: A549; experiment: Growth inhibition of human A549 cells at 10 uM after 48 hrs by SRB assay relative to control; format: functional; settings: A549, 48 h, read-out: GI
Procedure, shortened: (§1)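 Primary SRB screen of every compound at a single concentration of 10 µM. Growth inhibition is expressed relative to control.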

[2] = system: PC-3; experiment: Growth inhibition of human PC3 cells at 10 uM after 48 hrs by SRB assay relative to control; format: functional; settings: PC-3, 48 h, read-out: GI; procedure, shortened: as §1
[3] = system: HCT-116; experiment: Growth inhibition of human HCT116 cells at 10 uM after 48 hrs by SRB assay relative to control; format: functional; settings: HCT-116, 48 h, read-out: GI; procedure, shortened: as §1
[4] = system: MCF7; experiment: Growth inhibition of human MCF7 cells at 10 uM after 48 hrs by SRB assay relative to control; format: functional; settings: MCF7, 48 h, read-out: GI; procedure, shortened: as §1
[5] = system: MIA PaCa-2; experiment: Growth inhibition of human MIAPaCa2 at 10 uM after 48 hrs by SRB assay relative to control; format: functional; settings: MIA PaCa-2, 48 h, read-out: GI; procedure, shortened: as §1
[6] = system: A549; experiment: Cytotoxicity against human A549 cells assessed as reduction in cell viability after 48 hrs by SRB assay; format: functional, cell-based; settings: A549, 48 h
Procedure, shortened: (§2)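 SRB assay. Compounds active at 10 µM in the primary screen were retested at 1, 2.5 and 5 µM, and IC50 was calculated from these concentrations. The normal breast epithelial line fR2 was tested alongside the cancer lines.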

[7] = system: PC-3; experiment: Cytotoxicity against human PC3 cells assessed as reduction in cell viability after 48 hrs by SRB assay; format: functional, cell-based; settings: PC-3, 48 h; procedure, shortened: as §2
[8] = system: HCT-116; experiment: Cytotoxicity against human HCT116 cells assessed as reduction in cell viability after 48 hrs by SRB assay; format: functional, cell-based; settings: HCT-116, 48 h; procedure, shortened: as §2
[9] = system: MCF7; experiment: Cytotoxicity against human MCF7 cells assessed as reduction in cell viability after 48 hrs by SRB assay; format: functional, cell-based; settings: MCF7, 48 h; procedure, shortened: as §2
[10] = system: MIA PaCa-2; experiment: Cytotoxicity against human MIAPaCa2 cells assessed as reduction in cell viability after 48 hrs by SRB assay; format: functional, cell-based; settings: MIA PaCa-2, 48 h; procedure, shortened: as §2
[11] = Cytotoxicity against human FR2 cells assessed as reduction in cell viability after 48 hrs by SRB assay; format: cell-based; settings: FR2, 48 h; procedure, shortened: as §2
[12] = Selectivity index, ratio of IC50 for human FR2 cells to IC50 for human A549 cells; format: functional
Procedure, shortened: (§3)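 Selectivity index is the IC50 in normal breast epithelial fR2 cells divided by the IC50 in each cancer line. All IC50 values come from the SRB assay.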

[13] = Selectivity index, ratio of IC50 for human FR2 cells to IC50 for human PC3 cells; format: functional; procedure, shortened: as §3
[14] = Selectivity index, ratio of IC50 for human FR2 cells to IC50 for human HCT116 cells; format: functional; procedure, shortened: as §3
[15] = Selectivity index, ratio of IC50 for human FR2 cells to IC50 for human MCF7 cells; format: functional; procedure, shortened: as §3
[16] = Selectivity index, ratio of IC50 for human FR2 cells to IC50 for human MIAPaCa2 cells; format: functional; procedure, shortened: as §3

Compound | inhibition of growth at 10 µM [1] [%] | inhibition of growth at 10 µM [2] [%] | inhibition of growth at 10 µM [3] [%] | inhibition of growth at 10 µM [4] [%] | inhibition of growth at 10 µM [5] [%] | pIC50 [6] | pIC50 [7] | pIC50 [8] | pIC50 [9] | pIC50 [10] | pIC50 [11] | Ratio IC50 [12] | Ratio IC50 [13] | Ratio IC50 [14] | Ratio IC50 [15] | Ratio IC50 [16]
C=C(C)[C@@H]1CC[C@]2(C(=O)O)CC[C@]3(C)[C@H](CC[C@@H]4[C@@]5(C)C/C(=C\c6ccc(Br)cc6)[C@H](O)C(C)(C)[C@@H]5CC[C@]43C)[C@@H]12 | 80 | 48 | 66 | 64 | 48 | 5.74 | 5.09 | 5.24 | 5.09 | < 5.00 | 4.45 | 19.63 | 4.3 | 6.2 | 4.36 | 
C=C(C)[C@@H]1CC[C@]2(C(=O)O)CC[C@]3(C)[C@H](CC[C@@H]4[C@@]5(C)C/C(=C\c6cc(Br)ccc6OC)[C@H](O)C(C)(C)[C@@H]5CC[C@]43C)[C@@H]12 | 65 | 7 | 54 | 67 | 16 | 5.55 | < 5.00 | 5.26 | 5.28 | < 5.00 | 4.98 | 3.76 |  | 1.93 | 2.025 | 
C=C(C)[C@@H]1CC[C@]2(C(=O)O)CC[C@]3(C)[C@H](CC[C@@H]4[C@@]5(C)C/C(=C\c6ccc(Br)cc6)C(=O)C(C)(C)[C@@H]5CC[C@]43C)[C@@H]12 | 72 | 66 | 61 | 68 | 27 | 5.77 | 5.08 | 5.36 | 5.15 | < 5.00 | 4.98 | 6.15 | 1.267 | 2.39 | 1.481 | 
C=C(C)[C@@H]1CC[C@]2(C(=O)O)CC[C@]3(C)[C@H](CC[C@@H]4[C@@]5(C)C/C(=C/C=C/c6ccccc6)C(=O)C(C)(C)[C@@H]5CC[C@]43C)[C@@H]12 | 93 | 71 | 66 | 84 | 48 | 5.47 | 5.11 | 5.24 | 5.14 | < 5.00 | 4.88 | 3.864 | 1.684 | 2.265 | 1.825 | 
C=C(C)[C@@H]1CC[C@]2(C(=O)O)CC[C@]3(C)[C@H](CC[C@@H]4[C@@]5(C)C/C(=C\c6ccc(F)cc6)[C@H](O)C(C)(C)[C@@H]5CC[C@]43C)[C@@H]12 | 59 | 48 | 67 | 77 | 78 | 5.40 | < 5.00 | 5.82 | 5.93 | 5.92 | 4.84 | 3.6 |  | 9.62 | 12.22 | 8.702
C=C(C)[C@@H]1CC[C@]2(C(=O)O)CC[C@]3(C)[C@H](CC[C@@H]4[C@@]5(C)C/C(=C\c6cccc7ccccc67)[C@H](O)C(C)(C)[C@@H]5CC[C@]43C)[C@@H]12 | 36 | 36 | 55 | 64 | 62 | < 5.00 | < 5.00 | 5.44 | 5.12 | 5.15 | 5.00 |  |  | 2.788 | 1.338 | 1.416
C=C(C)[C@@H]1CC[C@]2(C(=O)O)CC[C@]3(C)[C@H](CC[C@@H]4[C@@]5(C)C/C(=C\c6ccc(F)c(Br)c6)[C@H](O)C(C)(C)[C@@H]5CC[C@]43C)[C@@H]12 | 65 | 31 | 57 | 72 | 40 | 5.31 | < 5.00 | 5.08 | 5.19 | < 5.00 | 4.59 | 5.253 |  | 3.064 | 4.021 | 
C=C(C)[C@@H]1CC[C@]2(C(=O)O)CC[C@]3(C)[C@H](CC[C@@H]4[C@@]5(C)C/C(=C\c6cccnc6)[C@H](O)C(C)(C)[C@@H]5CC[C@]43C)[C@@H]12 | 71 | 26 | 65 | 72 | 63 | 5.47 | < 5.00 | 5.30 | 5.41 | 5.24 | 4.91 | 3.65 |  | 2.46 | 3.18 | 
C=C(C)[C@@H]1CC[C@]2(C(=O)O)CC[C@]3(C)[C@H](CC[C@@H]4[C@@]5(C)C/C(=C\c6ccccc6Br)[C@H](O)C(C)(C)[C@@H]5CC[C@]43C)[C@@H]12 | 47 | 19 | 43 | 57 | 49 | < 5.00 | < 5.00 | < 5.00 | 5.09 | 5.02 | 4.66 |  |  |  | 2.642 | 2.257
C=C(C)[C@@H]1CC[C@]2(C(=O)O)CC[C@]3(C)[C@H](CC[C@@H]4[C@@]5(C)C/C(=C\c6cc(Br)ccc6OC)C(=O)C(C)(C)[C@@H]5CC[C@]43C)[C@@H]12 | 88 | 81 | 92 | 85 | 28 | 5.77 | 5.15 | 5.33 | 5.20 | < 5.00 | 4.88 | 7.705 | 1.854 | 2.802 | 2.09 | 
C=C(C)[C@@H]1CC[C@]2(C(=O)O)CC[C@]3(C)[C@H](CC[C@@H]4[C@@]5(C)C/C(=C\c6cccc(Br)c6)C(=O)C(C)(C)[C@@H]5CC[C@]43C)[C@@H]12 | 71 | 56 | 57 | 56 | 35 | 5.52 | 5.06 | 5.31 | 5.28 | < 5.00 | 4.77 | 5.55 | 1.94 | 3.44 | 3.25 | 
C=C(C)[C@@H]1CC[C@]2(C(=O)O)CC[C@]3(C)[C@H](CC[C@@H]4[C@@]5(C)C/C(=C\c6cccc([N+](=O)[O-])c6)C(=O)C(C)(C)[C@@H]5CC[C@]43C)[C@@H]12 | 75 | 41 | 69 | 70 | 31 | 5.33 | < 5.00 | 5.12 | 5.15 | < 5.00 | 4.91 | 2.591 | 3.009 | 1.602 | 1.715 | 
C=C(C)[C@@H]1CC[C@]2(C(=O)O)CC[C@]3(C)[C@H](CC[C@@H]4[C@@]5(C)C/C(=C\c6ccc([N+](=O)[O-])cc6)C(=O)C(C)(C)[C@@H]5CC[C@]43C)[C@@H]12 | 82 | 37 | 75 | 83 | 61 | 5.82 | < 5.00 | 5.85 | 5.51 | 5.19 | 4.85 | 9.353 |  | 10.02 | 4.525 | 2.158
